Laboratory results as given in ChEMBL document CHEMBL2434866, “Synthesis, antibacterial and antioxidant activities of new 1-alkyl-4-(1-alkyl-4-oxo-1,4-dihydroquinolin-2-yl)pyridinium bromides” (2013).
Calls of active or inactive are those of the source. The calls are words filed in the database; no cut-off is given here.

Experiments:
[1] = Antioxidant activity assessed as trolox equivalent of ferric ion reducing activity using fe2+-TPTZ at 1 mg/ml after 20 mins by FRAP assay; type: functional
How it was run: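 Sample at 1 mg/mL was mixed with reagent, kept 20 min at room temperature, and read at 595 nm against a water blank. Triplicates were corrected for reagent and sample blanks. TEAC came from a five-point Trolox calibration curve.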

[2] = test system: Radical scavenging activity; test: Antioxidant activity assessed as DPPH radical scavenging activity after 50 mins; type: functional
How it was run: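 DPPH• in methanol was mixed 1:1 with sample at five final concentrations (6.25–100.00), vortexed, and kept 50 min at room temperature. Absorbance was read at 517 nm and plotted against concentration, with reagent-blank and solvent controls. SC50 was read from the graph as the concentration halving the initial DPPH•.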

Klebsiella pneumoniae [3] = test: Antibacterial activity against Klebsiella pneumoniae ATCC 13883 assessed as growth inhibition after 18 to 24 hrs by microdilution assay; type: functional
How it was run: (§1)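 Broth microdilution MIC in LB medium at pH 7.2. Compounds came from DMSO stocks and were serially diluted from 1000 to 7.8 (final). Inoculum was mid-log cells diluted to OD600 0.004 (about 5 × 10^5 CFU/mL). Plates were incubated at 37 °C for 18–24 h. MIC was the last dilution without visible turbidity. Controls were DMSO solvent, medium ± antibiotic, and ampicillin.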

Proteus vulgaris [4] = test: Antibacterial activity against Proteus vulgaris ATCC 13315 assessed as growth inhibition after 18 to 24 hrs by microdilution assay; type: functional; how it was run: as §1
Staphylococcus aureus [5] = test: Antibacterial activity against Staphylococcus aureus ATCC 25923 assessed as growth inhibition after 18 to 24 hrs by microdilution assay; type: functional; how it was run: as §1
Pseudomonas aeruginosa [6] = test: Antibacterial activity against Pseudomonas aeruginosa ATCC 27853 assessed as growth inhibition after 18 to 24 hrs by microdilution assay; type: functional; how it was run: as §1
Bacillus spizizenii [7] = test: Antibacterial activity against Bacillus subtilis ATCC 6633 assessed as growth inhibition after 18 to 24 hrs by microdilution assay; type: functional; how it was run: as §1
Enterococcus faecalis [8] = test: Antibacterial activity against Enterococcus faecalis ATCC 29212 assessed as growth inhibition after 18 to 24 hrs by microdilution assay; type: functional; how it was run: as §1
Enterococcus faecalis [9] = test: Antibacterial activity against Enterococcus faecalis ATCC 29212 assessed as growth inhibition at 100 ug/mL after 18 to 24 hrs by microdilution assay; type: functional, organism-based
Staphylococcus aureus [10] = test: Antibacterial activity against Staphylococcus aureus ATCC 25923 assessed as growth inhibition at 100 ug/mL after 18 to 24 hrs by microdilution assay; type: functional, organism-based
Bacillus spizizenii [11] = test: Antibacterial activity against Bacillus subtilis ATCC 6633 assessed as growth inhibition at 100 ug/mL after 18 to 24 hrs by microdilution assay; type: functional
Pseudomonas aeruginosa [12] = test: Antibacterial activity against Pseudomonas aeruginosa ATCC 27853 assessed as growth inhibition at 100 ug/mL after 18 to 24 hrs by microdilution assay; type: functional, organism-based
Klebsiella pneumoniae [13] = test: Antibacterial activity against Klebsiella pneumoniae ATCC 13883 assessed as growth inhibition at 100 ug/mL after 18 to 24 hrs by microdilution assay; type: functional, organism-based
Proteus vulgaris [14] = test: Antibacterial activity against Proteus vulgaris ATCC 13315 assessed as growth inhibition at 100 ug/mL after 18 to 24 hrs by microdilution assay; type: functional, organism-based

Row | Structure (SMILES) | Activity [1] | SC50 [2] | MIC (Klebsiella pneumoniae [3]) | MIC (Proteus vulgaris [4]) | MIC (Staphylococcus aureus [5]) | MIC (Pseudomonas aeruginosa [6]) | MIC (Bacillus spizizenii [7]) | MIC (Enterococcus faecalis [8]) | growth inhibition (GI) (Enterococcus faecalis [9]) | growth inhibition (GI) (Staphylococcus aureus [10]) | growth inhibition (GI) (Bacillus spizizenii [11]) | growth inhibition (GI) (Pseudomonas aeruginosa [12]) | growth inhibition (GI) (Klebsiella pneumoniae [13]) | growth inhibition (GI) (Proteus vulgaris [14])
1 | Nc1ccccc1C(=O)/C=C/c1ccncc1 | 43 equiv | 130 µg/mL |  |  |  |  |  |  |  |  |  |  |  | 
2 | CCCCCCCCCCn1c(-c2cc[n+](CCCCCCCCCC)cc2)cc(=O)c2ccccc21.[Br-] | 40 equiv | 78 µg/mL | 62.5 µg/mL | 62.5 µg/mL | 62.5 µg/mL | 31.2 µg/mL | 62.5 µg/mL | 125 µg/mL |  |  |  |  |  | 
3 | CCCCCCCCCCCn1c(-c2cc[n+](CCCCCCCCCCC)cc2)cc(=O)c2ccccc21.[Br-] | 44 equiv | 72 µg/mL | 125 µg/mL | 31.2 µg/mL | 62.5 µg/mL | 62.5 µg/mL | 125 µg/mL | 125 µg/mL |  |  |  |  |  | 
4 | CCCCCCCCCn1c(-c2cc[n+](CCCCCCCCC)cc2)cc(=O)c2ccccc21.[Br-] | 59 equiv | 55 µg/mL | 31.2 µg/mL | 31.2 µg/mL | 31.2 µg/mL | 62.5 µg/mL | 62.5 µg/mL | 62.5 µg/mL |  |  |  |  |  | 
5 | CCCCCCCCCCCCn1c(-c2cc[n+](CCCCCCCCCCCC)cc2)cc(=O)c2ccccc21.[Br-] | 39 equiv | 82 µg/mL | 125 µg/mL | 125 µg/mL | 125 µg/mL | 125 µg/mL | 250 µg/mL | 125 µg/mL |  |  |  |  |  | 
6 | O=c1cc(-c2ccncc2)[nH]c2ccccc12 | 46 equiv | 133 µg/mL |  |  |  |  |  |  |  |  |  |  |  | 
7 | CCCCCCCCCCCCCn1c(-c2cc[n+](CCCCCCCCCCCCC)cc2)cc(=O)c2ccccc21.[Br-] | 53 equiv | 45 µg/mL | 250 µg/mL | 250 µg/mL | 250 µg/mL | 250 µg/mL | 250 µg/mL | 250 µg/mL |  |  |  |  |  | 
8 | CCCCCCCCCCCCCCn1c(-c2cc[n+](CCCCCCCCCCCCCC)cc2)cc(=O)c2ccccc21.[Br-] | 14 equiv | 72 µg/mL | 500 µg/mL | 500 µg/mL | 500 µg/mL | 500 µg/mL | 500 µg/mL | 250 µg/mL |  |  |  |  |  | 
9 | CCCCCn1c(-c2cc[n+](CCCCC)cc2)cc(=O)c2ccccc21.[Br-] | 94 equiv | 112 µg/mL | 31.2 µg/mL | 62.5 µg/mL | 15.6 µg/mL | 15.6 µg/mL | 62.5 µg/mL | 62.5 µg/mL |  |  |  |  |  | 
10 | CCCCCCCn1c(-c2cc[n+](CCCCCCC)cc2)cc(=O)c2ccccc21.[Br-] | 59 equiv | 56 µg/mL | 62.5 µg/mL | 125 µg/mL | 31.2 µg/mL | 62.5 µg/mL | 62.5 µg/mL | 62.5 µg/mL |  |  |  |  |  | 
11 | CCCCCCCCn1c(-c2cc[n+](CCCCCCCC)cc2)cc(=O)c2ccccc21.[Br-] | 59 equiv | 85 µg/mL | 31.2 µg/mL | 31.2 µg/mL | 15.6 µg/mL | 31.2 µg/mL | 31.2 µg/mL | 62.5 µg/mL |  |  |  |  |  | 
12 | CCCCCCCCCCCCCCCn1c(-c2cc[n+](CCCCCCCCCCCCCCC)cc2)cc(=O)c2ccccc21.[Br-] | 66 equiv | 133 µg/mL | 250 µg/mL | 500 µg/mL | 500 µg/mL | 500 µg/mL | 500 µg/mL | 250 µg/mL |  |  |  |  |  | 
13 | CC1(C)S[C@@H]2[C@H](NC(=O)[C@H](N)c3ccccc3)C(=O)N2[C@H]1C(=O)O |  |  |  |  |  |  |  |  | Active | Active | Active | Active | Active | Active
14 | CCCCCCn1c(-c2cc[n+](CCCCCC)cc2)cc(=O)c2ccccc21.[Br-] | 141 equiv | 56 µg/mL | 15.6 µg/mL | 62.5 µg/mL | 7.8 µg/mL | 7.8 µg/mL | 31.2 µg/mL | 31.2 µg/mL |  |  |  |  |  | 
